Screening results: PubChem, several laboratories
Rows were chosen to be rich in hits. Some 3.3% of all compounds tested hit in one or more screens of this group.
Lipid droplet: modulators of hepatic lipid droplet formation | AML12 mouse hepatocytes, oleate lipid droplets, BODIPY imaging | inhibition, % at 6.5 µM | 0.4% of 240,000 active | AID 1656;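 active = lipid droplet intensity inhibited by at least 50%, with more than 500 cells counted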
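Assay system: AML12 mouse liver cells | Compound dosing: One dose, 6.5 µM compound | Read-out basis: Droplet intensity reduction, % inhibition | Measured by: Fluorescence imaging, 20x objective, two fields per well | Schedule: Overnight treatment with compound plus oleate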
CendR NRP1 mod: NRP-1/CendR interaction modulation; O14786; FAM-RPARPAR peptide binding to NRP-1, fluorescence polarization; inhibition, % at 25 µM; 0.85% of 360,000 active; AID 602438;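 active = inhibition or corrected inhibition above about 18%, plus a signal ratio from 0.5 to 1.5, limit read from the data, passing the limit was not always enough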
Arr AP2 block: inhibitors of human beta-arrestin and AP2 interaction. FITC-arrestin peptide / GST-AP2 beads, flow cytometry; AP2 beta2 appendage carries R879A mutation. inhibition, % at 10 µM. 0.31% of 340,000 active. AID 504490;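 active = inhibition above a set limit, near 3 SD of compounds lacking own fluorescence, cut at about 54% in these data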
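test system = AP2 appendage R879A on GSH beads | buffer or medium = PBS plus Tween 20 (0.05%) and BSA (0.1%) | incubation = 12 min plus 1 h, RT | detection = bead flow cytometry, FITC channel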
m5-HT2A agonist: agonists of mouse serotonin 5-HT2A receptor (HTR2A) | AID 624169 | activation, % at 7.6 µM | CHO-K1 mHTR2A beta-arrestin complementation, luminescence; percent of 30 µM serotonin response | 0.66% of 360,000 active;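 active = activation above a run cutoff, the mean activation of all tested compounds plus 3 SD, cut at about 14% in these data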
M18AAP inhibitor: PfM18AAP enzyme inhibition; recombinant PfM18AAP, H-Glu-NHMec fluorogenic cleavage; AID 1822; inhibition, % at 7.35 µM; 1.2% of 290,000 active;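 active = inhibition above the campaign mean inhibition over all tested compounds plus 3 SD, cut at about 28% in these data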
HGIII-sPLA2 inh: Inhibits HGIII-sPLA2 liposome hydrolysis, primary screen | 0.56% of 370,000 active | inhibition, % at 12.2 µM | Q9NZ20 | AID 743126 | QFRET BODIPY PC-A2 liposome hydrolysis, fluorescence;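 active = inhibition above mean plus 3 SD of compounds lying within the high and low control bounds, cut at about 19% in these data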
Target sequence (Q9NZ20 whole entry, looked up): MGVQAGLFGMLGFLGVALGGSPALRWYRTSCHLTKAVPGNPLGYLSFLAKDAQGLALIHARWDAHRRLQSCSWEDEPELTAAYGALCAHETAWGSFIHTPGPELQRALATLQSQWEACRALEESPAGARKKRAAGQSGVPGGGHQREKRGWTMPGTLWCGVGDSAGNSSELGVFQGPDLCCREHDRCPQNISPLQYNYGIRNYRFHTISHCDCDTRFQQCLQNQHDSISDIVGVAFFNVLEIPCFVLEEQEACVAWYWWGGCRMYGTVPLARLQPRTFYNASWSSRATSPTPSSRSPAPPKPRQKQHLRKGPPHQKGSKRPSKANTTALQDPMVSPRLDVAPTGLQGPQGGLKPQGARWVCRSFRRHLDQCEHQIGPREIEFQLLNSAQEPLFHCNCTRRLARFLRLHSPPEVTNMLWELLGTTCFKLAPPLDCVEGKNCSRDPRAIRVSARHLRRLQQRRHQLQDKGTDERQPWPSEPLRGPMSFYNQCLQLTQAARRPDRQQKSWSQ
OPRM1 ag: OPRM1 agonism in mouse HTR2A counterscreen | shares compounds with m5-HT2A agonist | U2OS OPRM1 beta-arrestin PathHunter, luminescence; DMSO 0%, DAMGO 9.3 µM 100% | activation, % at 9.3 µM | 5.3% of 2,300 active | AID 624380;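 active = mean activation above the mean of DMSO-only wells plus 3 SD, cut at about 0.5% in these data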
HTR2A ag conf: mouse HTR2A agonism confirmed; shares compounds with m5-HT2A agonist; CHO-K1 PathHunter beta-arrestin recruitment, luminescence; DMSO 0%, 30 µM serotonin 100%; activation, % at 7.6 µM; 19% of 2,300 active;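 active = mean activation across triplicates above the hit threshold derived in the original primary screen, cut at about 15% in these data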
Each line names hits and unclear results; the compound was inactive in the other large screens (follow-up assays come after a bar, where shown).

O=C(CSc1nc(-c2cccs2)nc2ccccc12)NC1CCS(=O)(=O)C1 (configuration not stated)	m5-HT2A agonist 19.1 (no result: Lipid droplet, M18AAP inhibitor) | OPRM1 ag 0.5 | HTR2A ag conf inactive
O=C(CCCSc1ccccc1)Nc1nc(-c2ccco2)c(-c2ccco2)s1	none
CSc1ccc(C(O)c2ncc(-c3ccccc3F)[nH]2)cc1 (configuration not stated)	none (no result: Lipid droplet, Arr AP2 block, M18AAP inhibitor)
Nc1ccc(-c2cc(-c3cccc(N)c3)nc(-c3ccccc3)n2)cc1	m5-HT2A agonist 15 | OPRM1 ag inactive | HTR2A ag conf inactive
COc1ccccc1CN1CC(C(=O)NCc2cc(C)on2)CCC1=O (configuration not stated)	m5-HT2A agonist 16 | OPRM1 ag inactive | HTR2A ag conf inactive
CC1CCN(Cc2nnnn2CCCC(=O)NCC(C)(C)N2CCOCC2)CC1	none
Cc1cc(C)nc(N2CCN(C(=O)CSc3nc4ccccc4nc3N3CC(C)OC(C)C3)CC2)n1 (configuration not stated)	none (no result: Lipid droplet, CendR NRP1 mod, Arr AP2 block, m5-HT2A agonist, M18AAP inhibitor)
CCn1c(SCC(=O)Nc2oc(C)c3c(C)n[nH]c(=O)c23)nnc1-c1ccco1	none (no result: Lipid droplet, Arr AP2 block, M18AAP inhibitor)
Cc1nc2cc(Cl)c([N+](=O)[O-])cc2s1	m5-HT2A agonist 19 (no result: Arr AP2 block) | OPRM1 ag inactive | HTR2A ag conf inactive
COc1ccc(S(=O)(=O)Nc2ccc3c(c2)C(=O)N([C@H](C)CO)C[C@H](C)[C@@H](CN(C)C(=O)Nc2ccc(C(F)(F)F)cc2)OCCCC[C@H](C)O3)cc1	none (no result: Lipid droplet, Arr AP2 block, M18AAP inhibitor)
C[C@H](NC(=O)[C@@H]1CSC2c3ccccc3C(=O)N21)C(=O)NCc1c(F)cccc1Cl (some centres not stated)	m5-HT2A agonist 16.6 | OPRM1 ag inactive | HTR2A ag conf inactive
CC1CCN(Cc2nnnn2CCCC(=O)NCCc2cnn(C)c2)CC1	m5-HT2A agonist 15.6 | OPRM1 ag inactive | HTR2A ag conf inactive
CSc1sc(C(=O)O)c2c1C(=O)CC(C)(C)C2	none (no result: Lipid droplet, M18AAP inhibitor)
CC(=O)OC(C(=O)Nc1nccs1)c1ccccc1 (configuration not stated)	m5-HT2A agonist 16.1 | OPRM1 ag inactive | HTR2A ag conf inactive
CCN(CC)CCCNC(=O)c1cc2cc(Cl)ccc2nc1N	none (no result: Lipid droplet, CendR NRP1 mod, Arr AP2 block, m5-HT2A agonist, M18AAP inhibitor)
COc1ccc(N(C)S(=O)(=O)c2cccc(C(=O)Nc3nc(C)c(C(C)=O)s3)c2)cc1	m5-HT2A agonist 16.2 (no result: Lipid droplet, M18AAP inhibitor) | OPRM1 ag inactive | HTR2A ag conf inactive
COC(=O)Cc1c(C)c2ccc(OC3CCCCC3=O)c(C)c2oc1=O (configuration not stated)	none
COc1cccc(CNc2nc3cc(-c4ccsc4)sc3c(=O)n2C)c1OC	none (no result: Lipid droplet, Arr AP2 block, M18AAP inhibitor)
COc1ccc(-c2cc(-c3nc4ccccn4c3NCc3ccccc3)ccc2OC)cc1	m5-HT2A agonist 32.6 (no result: Lipid droplet, M18AAP inhibitor) | OPRM1 ag 1.4 | HTR2A ag conf 29.4
O=C(C(Br)=Cc1ccccc1)c1ccccc1	none (no result: Lipid droplet, M18AAP inhibitor)
Cc1ccc(C(=O)CSc2nnc(C3CC3)n2C2CC2)s1	none (no result: Lipid droplet, M18AAP inhibitor)
CCOc1ccc(/C=N/Nc2ccccn2)cc1	none
CCOC(=O)C1(C)CCN1C(=O)c1ccc(SC(F)(F)F)cc1 (configuration not stated)	m5-HT2A agonist 16 (no result: Lipid droplet, Arr AP2 block, M18AAP inhibitor) | OPRM1 ag inactive | HTR2A ag conf inactive
Cc1ccccc1NC(=O)Cc1nc(COC(=O)COc2cccc(C)c2C)cs1	m5-HT2A agonist 15 (no result: Lipid droplet, M18AAP inhibitor) | OPRM1 ag inactive | HTR2A ag conf inactive
O=C(O)/C=C\C(=O)Nc1ccc(N2CCN(c3cccc(Cl)c3)CC2)cc1	m5-HT2A agonist 17 | OPRM1 ag inactive | HTR2A ag conf inactive
CCOC(=O)c1ccc(/C=N/O)[n+](Cc2ccccc2)c1	none
COC/C=C/C1=CC2=CC(=O)C(C)(OC(=O)c3cnc4ccccc4n3)C(=O)C2=CN1CCN1CCOCC1 (configuration not stated)	none (no result: M18AAP inhibitor)
